Experimental data: PubChem BioAssay AID588479 (NMMLSC, 2011)
Records with an inconclusive call do not appear. The source made the active and inactive calls.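 How the source made its calls: active means eight-GTPase mean potency score over 50, needing half-effect dose up to 10 µM and response span 30% or more; inconclusive means no clear call, values can overlap the other calls; inactive means the rest.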

How the values were obtained:
Experiment in all cases: inhibitors of GTP binding to eight small GTPases, SAR follow-up, biochemical, round 1 SAR, Mg buffer, multiplex flow cytometry (AID 588479)
RhoWT = details: multiplex GST-GTPase beads, Bodipy-GTP binding, wild type; for response, lower = inhibition: at 100 µM (top of the series)
Outline: (§1)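 Test system: GST-GTPase bead multiplex, wild-type and constitutively active forms. Medium: mg buffer, pH 7.5, with 1 mM MgCl2. Reagent: Bodipy-FL-GTP at 100 nM final. Schedule: binding incubation 40–45 min, 4 °C. Technique: flow cytometry, green median fluorescence per bead. Control set: DMSO wells as high control, 0.5 mM unlabeled GTP as low control.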

RacWT = details: multiplex GST-GTPase beads, Bodipy-GTP binding, wild type; for response, lower = inhibition: at 100 µM (top of the series)
Outline: as §1

RacACT = details: multiplex GST-GTPase beads, Bodipy-GTP binding, constitutively active; for response, lower = inhibition: at 100 µM (top of the series)
Outline: as §1

Cdc42ACT = details: multiplex GST-GTPase beads, Bodipy-GTP binding, constitutively active; for response, lower = inhibition: at 100 µM (top of the series)
Outline: as §1

Cdc42WT = details: multiplex GST-GTPase beads, Bodipy-GTP binding, wild type; for response, lower = inhibition: at 100 µM (top of the series)
Outline: as §1

RasACT = details: multiplex GST-GTPase beads, Bodipy-GTP binding, constitutively active
Outline: as §1

Compound | EC50 (RhoWT) [nM] | EC50 (RacWT) [nM] | EC50 (RacACT) [nM] | EC50 (Cdc42ACT) [nM] | EC50 (Cdc42WT) [nM] | response, lower = inhibition (Cdc42ACT) | response, lower = inhibition (RhoWT) | response, lower = inhibition (RacWT) | response, lower = inhibition (RacACT) | response, lower = inhibition (Cdc42WT) | EC50 (RasACT) [nM]
COc1cccc(C(=O)NC(=S)Nc2sc3c(c2C(=O)O)CC(C)(C)OC3)c1 | 111 | 141 | 122 | 122 | 118 |  |  |  |  |  | 
CCOC(=O)c1c(NC(=O)Nc2ccc(F)cc2)sc2c1CCN(C)C2 |  |  |  |  |  | inactive |  |  |  |  | 
COC(=O)c1c(N)sc2c1CC(C)(C)OC2 |  |  |  |  |  | inactive |  |  |  |  | 
CC1(C)Cc2c(sc(NC(=O)Cc3ccccc3)c2C(=O)O)CO1 |  |  |  |  |  | inactive | inactive | inactive | inactive | inactive | 
CC1(C)Cc2c(sc(NC(=S)NC(=O)c3cccc(F)c3)c2C(=O)O)CO1 | 499 | 471 | 466 | 465 | 493 |  |  |  |  |  | 
COc1ccc(C(=O)NC(=S)Nc2sc3c(c2C(=O)O)CC(C)(C)OC3)cc1 | 139 | 133 | 142 | 143 | 127 |  |  |  |  |  | 
CCOC(=O)c1c(NC(=O)Nc2ccc(C)cc2)sc2c1CCN(C)C2 |  |  |  |  |  | inactive |  |  |  |  | 
CC1(C)Cc2c(sc(NC(=S)NC(=O)c3ccc(Br)cc3)c2C(=O)O)CO1 | 280 | 214 | 204 | 170 | 154 |  |  |  |  |  | 
CCOC(=O)c1c(N)sc2ccccc12 |  |  |  |  |  | inactive | inactive | inactive | inactive | inactive | 
Cc1ccc(NC(=O)Nc2sc3c(c2C(=O)O)CCN(C)C3)cc1 |  |  |  |  |  | inactive | inactive | inactive | inactive | inactive | 
CC1(C)Cc2c(sc(NC(=S)Nc3ccccc3)c2C(=O)O)CO1 |  |  |  |  |  | inactive | inactive | inactive | inactive | inactive | 1780
CC1(C)Cc2c(sc(NC(=S)NC(=O)c3ccccc3F)c2C(=O)O)CO1 | 65 | 58 | 59 | 60 | 64 |  |  |  |  |  | 
CC1(C)Cc2c(sc(NC(=S)NC(=O)c3ccccc3Br)c2C(=O)O)CO1 | 70 |  | 71 |  | 69 | inactive |  | inactive |  |  | 
CC1(C)Cc2c(sc(NC(=S)NC(=O)c3cccc(Br)c3)c2C(=O)O)CO1 |  |  |  |  |  | inactive | inactive | inactive | inactive | inactive | 
CC1(C)CCc2sc(NC(=S)NC(=O)c3ccccc3)c(C(=O)O)c2C1 | 81 | 89 | 109 | 106 | 99 |  |  |  |  |  | 
